A short description of experiment [1]: Antiplatelet activity in human whole blood assessed as inhibition of ADP-induced platelet aggregation at 10 ug/ml treated for 2 mins before ADP challenge measured after 6 mins by whole blood aggregometer. The class given is functional. Summed up:
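Whole blood diluted 1:1 with pre-warmed PBS (pH 7.4) at 37 °C. Stirred at 1000 rpm until baseline reached. Test sample or control added with 2 min incubation, then ADP (10 µM final) to start aggregation. Impedance (ohms) followed for 6 min, taken from lowest point to end of interval. Blood used within 4 h of collection; controls run between samples; three runs per assay.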

Experiment [2] can be described thus: Ratio of compound to aspirin for human whole blood. The class given is functional, Platelet.

The term inhibition denotes the change of the read-out against control, counted positive when it falls.

Each structure is given as a SMILES string.

In the case of `COc1ccc(-c2cc(-c3ccccc3)nc(N)n2)c(O)c1`, in experiment [1], the inhibition at 10 µg/mL is 42.7%.

As for `COc1ccc(-c2cc(-c3cc(OC)ccc3O)nc(N)n2)cc1`, in experiment [1], the inhibition at 10 µg/mL came out at 64.3%.

Turning to `COc1ccc(O)c(-c2cc(-c3ccccc3Cl)nc(N)n2)c1`, the inhibition at 10 µg/mL in experiment [1] was found to be 55.1%.

In the case of `COc1ccc(O)c(-c2cc(-c3cccc(Cl)c3)nc(N)n2)c1`, the inhibition at 10 µg/mL in experiment [1] was determined as 66.8%.

Consider `COc1ccc(O)c(-c2cc(-c3ccc(F)cc3)nc(N)n2)c1`, for which, in experiment [1], the inhibition at 10 µg/mL came to 8.79%.

`COc1ccc(O)c(-c2cc(-c3ccco3)nc(N)n2)c1`: the inhibition at 10 µg/mL in experiment [1] came out at 1.46%.

`COc1ccc(-c2cc(-c3ccc(Cl)cc3)nc(N)n2)c(O)c1`: in experiment [1], the inhibition at 10 µg/mL came out at 8.42%.

For the molecule `COc1ccc(-c2cc(-c3cccc(C)c3)nc(N)n2)c(O)c1`, in experiment [1], the inhibition at 10 µg/mL was 23.1%.

Consider `COc1ccc(-c2cc(-c3cccc(Cl)c3)nc(N)n2)c(O)c1`, for which the inhibition at 10 µg/mL in experiment [1] was determined as 65.8%.

For `COc1ccc(-c2cc(-c3ccc(Cl)cc3Cl)nc(N)n2)c(O)c1`, the inhibition at 10 µg/mL in experiment [1] is 77.5%. For the same molecule, the Ratio in experiment [2] came to 2.

Consider `COc1cccc(-c2cc(-c3ccc(OC)cc3O)nc(N)n2)c1`, for which the inhibition at 10 µg/mL in experiment [1] was determined as 51.2%.

Regarding `COc1ccc(-c2cc(-c3ccc(F)cc3)nc(N)n2)c(O)c1`, the inhibition at 10 µg/mL in experiment [1] was 64%.

For the molecule `COc1ccc(-c2cc(-c3ccc(C)cc3)nc(N)n2)c(O)c1`, in experiment [1], the inhibition at 10 µg/mL amounted to 62.8%.

As for `COc1ccc(-c2cc(-c3ccc([N+](=O)[O-])cc3)nc(N)n2)c(O)c1`, the inhibition at 10 µg/mL in experiment [1] came to 58.5%.

Turning to `CCOc1ccc(O)c(-c2cc(-c3ccccc3)nc(N)n2)c1`, in experiment [1], the inhibition at 10 µg/mL came to 39.9%.

For the molecule `CC(=O)Oc1ccccc1C(=O)O` [ASPIRIN], the inhibition at 10 µg/mL in experiment [1] is 37.5%.

These data come from ChEMBL document CHEMBL1949572, “Assessment of antiplatelet activity of 2-aminopyrimidines” (2012).
